A selection: hits, their analogues and other compounds. The true share with any hit is near 3.2%.
LEDGF integ inh = blocks HIV-1 LEDGF/p75-dependent DNA integration; TR-FRET IN-LEDGF/p75 DNA integration, Eu/Cy5; AID 743269; inhibition, % at 3.7 µM; hit rate 0.64% among 370,000;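 active = inhibition above the screen-wide mean plus 3 SD, cut at about 13% in these data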;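 note: signal is the Cy5 over europium emission ratio at 671 and 618 nm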
rCAG RNA binder = r(CAG) repeat RNA binding; inhibition, % at 3 µM; hit rate 1.3% among 370,000; TO-PRO-1 dye displacement fluorescence; AID 651821;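 active = inhibition above the plate cutoff, the mean of all test compounds on that plate plus 3 SD, cut at about 35% in these data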;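 note: higher means more dye released from RNA so lower well fluorescence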
HTRA1 inh = HTRA1 (human) protease inhibition | Q92743 | recombinant HTRA1, FP-rhodamine activity-based probe, fluorescence polarization | inhibition, % at 5.96 µM | hit rate 0.5% among 340,000; in the data active = inhibition above about 36%
Target sequence (Q92743 whole entry, looked up): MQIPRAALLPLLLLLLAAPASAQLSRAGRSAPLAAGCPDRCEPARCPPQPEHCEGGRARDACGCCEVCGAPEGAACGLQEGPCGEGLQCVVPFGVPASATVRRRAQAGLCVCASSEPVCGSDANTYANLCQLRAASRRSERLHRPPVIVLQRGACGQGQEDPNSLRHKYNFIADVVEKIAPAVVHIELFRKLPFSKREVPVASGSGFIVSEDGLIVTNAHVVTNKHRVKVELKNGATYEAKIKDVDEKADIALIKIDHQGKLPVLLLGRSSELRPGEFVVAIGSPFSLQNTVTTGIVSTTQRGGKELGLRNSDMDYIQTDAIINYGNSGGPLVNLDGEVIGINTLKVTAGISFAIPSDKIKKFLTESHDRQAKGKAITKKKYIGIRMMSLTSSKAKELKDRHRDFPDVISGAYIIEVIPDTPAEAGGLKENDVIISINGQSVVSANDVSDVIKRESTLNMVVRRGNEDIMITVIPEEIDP
mABHD4 FP = inhibits mouse alpha/beta hydrolase domain 4; Q8VD66; purified mABHD4, FP-Rh probe fluorescence polarization; inhibition, % at 8.92 µM; hit rate 0.54% among 370,000; AID 720543;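 active = inhibition exceeding the mean over every tested compound plus 3 SD, cut at about 30% in these data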
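system = mouse ABHD4 enzyme, wild type | medium = HEPES pH 7.0, NaCl, Pluronic buffer | also added = FP-Rh probe | incubation = Enzyme–compound pre-incubation 45 min, then probe 60 min, both 25 °C | technique = fluorescence polarization, excitation 525 nm, emission 598 nm, BODIPY TMR filters | controls = S159A mutant high control, sample median low control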
DAGLB inh = diacylglycerol lipase beta (human) inhibition; HEK293T DAGLB membrane lysate, EnzChek fluorogenic substrate; hit rate 0.059% among 340,000; Q8NCG7; inhibition, % at 5.17 µM; in the data active = inhibition above about 34%
PRMT1 inh = inhibitors of human PRMT1; inhibition, % at 2.79 µM; recombinant PRMT1, activity-based probe fluorescence polarization; hit rate 1.3% among 370,000; AID 652257;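 active = inhibition above about 21% made by adding two undisclosed values, limit read from the data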
IN multimer act = HIV-1 integrase multimerization activation, counter-screen; TR-FRET HIV-1 integrase multimerization, biochemical; activation, % at 7.7 µM; AID 1053131; shares compounds with LEDGF integ inh; hit rate 17% among 2,000; in the data active = activation above about 8.9%
TR-FRET interf = counter-screen for LEDGF/p75 integration inhibitors: TR-FRET optical interference; AID 1053135; shares compounds with LEDGF integ inh; inhibition, % at 7.7 µM; TR-FRET optical interference counterscreen, HIV-1 IN multimerization; 2,000 tested, under 10 active;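 active = inhibition above the mean over all tested compounds plus 3 SD, which no compound reached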
IN-LEDGF confirm = LEDGF/p75-dependent HIV-1 integration inhibition, confirmation. shares compounds with LEDGF integ inh. TR-FRET LEDGF/p75-dependent HIV-1 integration, biochemical. inhibition, % at 3.7 µM. hit rate 36% among 2,000. AID 1053136; in the data active = inhibition above about 14%
A number is an active result; 0 = inactive; - = not tested or not shown.

SMILES	LEDGF integ inh	rCAG RNA binder	HTRA1 inh	mABHD4 FP	DAGLB inh	PRMT1 inh	IN multimer act	TR-FRET interf	IN-LEDGF confirm
CCO/C=C1\SC(=S)N(c2ccc(Cl)cc2)C1=O	0	0	0	0	0	0	-	-	-
COc1ccc(/C=N/Nc2nncn2N)cc1Br	70	0	0	0	0	0	0	0	0
COC1=C[C@H](C(=O)NCc2ccc(Br)cc2)[C@H](C)[C@@H](c2ccccc2)CC1=O	22	0	-	0	-	0	0	0	0
NC(=O)c1ccccc1NS(=O)(=O)c1ccc(F)cc1	0	0	0	0	0	0	-	-	-
CCCCNC(=O)c1onc(CSc2ccccc2)c1C(=O)O	0	0	0	0	0	0	-	-	-
CCC(=O)Nc1nc2ccccc2n1Cc1ccc(Cl)cc1	15	0	0	0	0	0	0	0	0
CN(Cc1ccccc1)c1cc2c(c3c1ccn3C)C1CCC2C1 (configuration not stated)	52	0	-	0	-	0	0	0	0
COc1ccccc1N1CCN(S(=O)(=O)c2ccc(-n3cnnn3)c(C)c2)CC1	0	0	0	0	0	0	-	-	-
COc1ccc(NS(=O)(=O)c2ccc(Oc3cccc(C(=O)O)c3)cc2)cc1	0	0	0	0	0	0	-	-	-
Cc1cnc(C=NNC(N)=S)c2cccc(N)c12	17	0	0	0	0	0	20	0	61
Cc1c(C(=O)NCCN2CCOCC2)oc2ccc(Br)cc12	18	0	0	0	0	0	0	0	0
O=C(CCc1nnc2ccc(N3CCC4(CC3)OCCO4)nn12)Nc1cc(F)ccc1F	0	0	0	0	0	0	-	-	-
Nc1c(O)cccc1C(=O)O	38	0	0	0	0	0	0	0	21
N#Cc1ccc(NC(=O)CSc2nc3[nH]c(=O)cc(O)c3s2)cc1	0	0	0	0	0	0	-	-	-
O=C(NCCCN1CCCC1=O)c1cc2nc(-c3ccco3)cc(C(F)(F)F)n2n1	20	0	0	0	0	0	0	0	0
CCC1CCc2sc(C(=O)NCC(c3ccc(OC)cc3)N3CCOCC3)cc2C1 (configuration not stated)	62	0	0	0	0	0	0	0	0
Cc1ccc(NC(=O)/C(=C/C=C/c2ccccc2)NC(=O)c2ccccc2)cc1	0	0	0	0	0	0	-	-	-
CC(=O)N(/N=C1\Sc2ccccc2C1=O)c1ccccc1C	34	0	0	0	0	0	0	0	44
O=C(Nc1cccc(OC(=O)c2cccnc2)c1)c1cccnc1	0	0	0	0	0	0	-	-	-
Cc1nc(NC(=S)Nc2ccccc2)sc1C	0	0	0	0	0	0	-	-	-
Cc1cc(C(=O)COC(=O)c2cccn2C)c(C)n1Cc1ccco1	0	0	0	0	0	0	-	-	-
Cc1ccc(S(=O)(=O)NC2=NCN(CCN3CCOCC3)CN2)cc1	22	0	0	0	0	0	0	0	0
COc1ccc(/C=C/C(=O)NCC(=O)N/N=C/c2cccnc2)cc1	0	0	0	0	0	0	-	-	-
CC1=C(n2nnc([N+](=O)[O-])n2)C(c2cccnc2)C(C#N)=C(N)O1 (configuration not stated)	30	0	0	0	0	0	0	0	0
Fc1ccc(-n2cc(-c3ccccc3)c3c(=S)nc[nH]c32)cc1	0	0	0	0	0	0	-	-	-
SMILES	LEDGF integ inh	rCAG RNA binder	HTRA1 inh	mABHD4 FP	DAGLB inh	PRMT1 inh	IN multimer act	TR-FRET interf	IN-LEDGF confirm
CCOc1cc(CNc2ccc(N3CCOCC3)cc2)cc(Br)c1OCC	15	0	0	0	0	0	0	0	0
CCCC(=O)Nc1ccc2oc(=O)ccc2c1	35	0	0	0	0	0	0	0	0
Cc1ccc(NC2=CC(=O)CC(C)(C)C2)cc1F	0	0	0	0	0	0	-	-	-
COc1ccc(/C=N\NC(=S)SCN2C(=O)C3CCC(C)(C2=O)C3(C)C)cc1 (configuration not stated)	0	0	0	0	0	0	-	-	-
O=c1[nH]c(=O)n(Cc2ccco2)c2c1C(C(F)(F)F)(C(F)(F)F)N=C(CCc1ccccc1)N2	0	0	0	0	0	0	-	-	-
Nn1cnnc1N/N=C/c1ccc(Cl)cc1Cl	48	0	0	0	0	0	0	0	0
COC(=O)c1ccc(COc2ccccc2/C=C(\C#N)C(=O)Nc2ccc(C)cc2)cc1	0	0	0	0	0	0	-	-	-
CC(C)C(=O)NCCCc1ccccc1	0	0	0	0	0	0	-	-	-
CC1(c2nnc(Cc3ccccc3)o2)CC(c2cccnc2)=NO1 (configuration not stated)	92	0	0	0	0	0	0	0	0
Cc1cc(C(C)(C)C)c(O)c(C(C)(C)C)c1	0	0	0	0	0	0	-	-	-
CC(C)Cc1nc(SCC(=O)Nc2nnc(CC(C)C)s2)n[nH]1	14	0	0	0	0	0	0	0	0
CCOC(=O)CSc1ncnc2c1nnn2-c1ccc(F)cc1	0	0	0	0	0	0	-	-	-
N#CC1=C(N)Oc2cc(N)ccc2C1c1cccc(F)c1 (configuration not stated)	15	0	0	0	0	0	0	0	0
Cc1[nH]n(-c2ccccc2)c(=O)c1C(c1ccc(C(=O)O)cc1)c1c(C)[nH]n(-c2ccccc2)c1=O	34	0	0	0	0	0	0	0	14
Oc1ccc(/C=N/N2CCOCC2)c(O)c1O	52	0	0	0	0	0	0	0	18
C=CCON1C(=O)C(=O)N(OCC=C)[C@H]2CCCC[C@H]21	81	0	-	0	-	0	0	0	0
Fc1ccc(CNC(=S)Nc2cccc(Cl)c2)cc1	15	0	0	0	0	0	0	0	0
COc1ccc(S(=O)(=O)N2CCCCC2)cc1NS(=O)(=O)c1ccccc1F	0	0	0	0	0	0	-	-	-
O=C(c1coc(=O)c(Br)c1)N1CCCc2ccccc21	19	0	0	0	0	0	0	0	17
CCOC(=O)C(C)Sc1ccc2nnc(-c3ccc(F)cc3)n2n1 (configuration not stated)	15	0	0	0	0	0	0	0	0
COC(=O)c1c(NC(=O)CCC(=O)O)sc2c1CCCCC2	0	0	0	0	0	0	-	-	-
O=C(O)c1cccc(S(=O)(=O)Nc2ccc(-c3ccccc3)cc2)c1	0	0	0	0	0	0	-	-	-
CCc1cc(=O)oc2cc(C)c(CN3CCCC(C)C3)c(O)c12 (configuration not stated)	19	0	0	0	0	0	0	0	20

Screens from PubChem.
